The record followed here is PMC4397581 (Nature chemical biology, 2015).

In one assay the test system is human neutrophils. Description: Human NET assay. In kind it is cell-based. The note with it: S. aureus, 5 bacteria per neutrophil, versus vehicle. Put shortly: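 S. aureus was grown 20 h shaking in LB at 37 °C, washed in ice-cold PBS and added at 5× MOI for 3 h at 37 °C. Cells were fixed in 2% PFA and stained with Hoechst 33342. Confocal imaging was used, with algorithmic classification as lobulated, delobulated or diffused NETs, from 60 fields across 3 wells per treatment.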

A further assay has as its system mouse neutrophils. The experiment in a line: Mouse NET assay. The note with it: 10 µM pre-treatment, ionomycin. In kind it is cell-based. Put shortly: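 Mouse peripheral blood neutrophils were isolated by density centrifugation plus hypotonic lysis (>90% pure). They were settled 15 min on uncoated glass-bottom wells in RPMI/10 mM HEPES at 37 °C, given compound or vehicle for 20 min, then stimulated with 4 µM ionomycin for 2 h at 37 °C. Cells were fixed in 2% PFA overnight at 4 °C, permeabilised, blocked, and stained with anti-citrullinated H3 (0.3 µg/mL, overnight 4 °C), a fluorescent secondary and Hoechst 33342. Fluorescence microscopy was used for blinded scoring of H3Cit+ cells and spread NETs by nuclear morphology.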

The subject of assay [1] is panel of 50 unrelated proteins. Description: Off-target panel.
Assay [2] relates to histone deacetylases 1–11. The experiment in a line: Histone deacetylase selectivity. The class given is biochemical. Particulars: for inhibition of histone deacetylases 1–11: at 100 µM; for Activation of HDACs: up to 100 µM.
A further assay deals with PAD4 (Homo sapiens, UniProt Q9UM07). Description: PAD4 FP binding assay. Particulars: 10 nM GSK215, mean of replicates.
Chain of PAD4 (Q9UM07 whole entry): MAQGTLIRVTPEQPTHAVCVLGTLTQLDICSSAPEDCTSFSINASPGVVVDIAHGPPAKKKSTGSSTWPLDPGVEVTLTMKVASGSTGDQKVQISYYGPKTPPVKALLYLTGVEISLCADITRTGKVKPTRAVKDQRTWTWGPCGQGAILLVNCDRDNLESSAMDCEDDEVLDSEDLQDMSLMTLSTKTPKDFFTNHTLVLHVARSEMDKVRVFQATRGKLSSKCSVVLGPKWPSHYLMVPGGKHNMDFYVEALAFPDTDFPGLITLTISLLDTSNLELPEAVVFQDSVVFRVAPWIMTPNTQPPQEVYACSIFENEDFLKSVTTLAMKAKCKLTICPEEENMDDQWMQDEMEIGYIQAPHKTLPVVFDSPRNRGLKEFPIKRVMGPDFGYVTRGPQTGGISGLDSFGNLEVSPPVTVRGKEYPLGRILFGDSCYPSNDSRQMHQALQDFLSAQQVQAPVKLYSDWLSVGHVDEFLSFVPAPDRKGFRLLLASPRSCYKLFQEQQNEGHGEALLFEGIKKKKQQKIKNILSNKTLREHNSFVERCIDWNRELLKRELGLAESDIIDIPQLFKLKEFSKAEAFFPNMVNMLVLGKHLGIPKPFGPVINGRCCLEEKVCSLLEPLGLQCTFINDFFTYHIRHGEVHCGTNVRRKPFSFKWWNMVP

For the compound `COc1cc(C(=O)N2CC[C@@H](O)[C@@H](N)C2)cc2nc(-c3cc4ccccc4n3CC3CC3)n(C)c12` [GSK484, ((3S,4R)-3-Amino-4-hydroxypiperidin-1-yl)(2-(1-(cyclopropylmethyl)-1H-indol-2-yl)-7-methoxy-1-methyl-1H-benzo[d]imidazol-5-yl)methanone], the “Diffused NETs” value with human neutrophils was “clear, statistically-significant reduction”. Further, in the assay with mouse neutrophils, the “Histone H3 citrullination” value is listed as “dramatically diminished” and the NET formation result is reported as “dramatically diminished”. Besides, the “Off-target activity against a panel of 50 unrelated proteins” value in assay [1] was “negligible off-target activity”. In addition, in assay [2], the “inhibition of histone deacetylases 1–11” value is recorded as under 50% and the “Activation of HDACs” value is “no activation across HDACs 1–11”.
Usually IC50 stands for the concentration needed to halve the response being measured. Compound `CCn1c(-c2nc3cc(C(=O)N4CCC[C@@H](N)C4)cc(OC)c3n2C)cc2cccnc21` [GSK199, (R)-(3-Aminopiperidin-1-yl)(2-(1-ethyl-1H-pyrrolo[2,3-b]pyridin-2-yl)-7-methoxy-1-methyl-1H-benzo[d]imidazol-5-yl)methanone] came in with an IC50 at PAD4 (PAD4 FP Binding Assay IC50, 0 mM Ca, 0 mM Ca) of 200 nM. For the same compound, the IC50 on PAD4 (PAD4 FP Binding Assay IC50, 2 mM Ca, 2 mM Ca) is 1000 nM. Moreover, the “Diffused NETs” value with human neutrophils is “less marked inhibition”. Moreover, in the assay with mouse neutrophils, the “Histone H3 citrullination” value is on record as “produced the same effect” and the NET formation entry is “produced the same effect”. Moreover, the “Off-target activity against a panel of 50 unrelated proteins” value in assay [1] was “negligible off-target activity”. In assay [2], the “inhibition of histone deacetylases 1–11” value is under 50%; the “Activation of HDACs” value was “partial activation of HDACs 1 and 8 at high concentrations”.
For `CCn1c(-c2nc3ccc(C(=O)N4CCCC(N)C4)cc3n2C)cc2ccccc21` (centres unmarked) [GSK106, (3-Aminopiperidin-1-yl)(2-(1-ethyl-1H–indol-2-yl)-1-methyl-1H-benzo[d]imidazol-6-yl)methanone], the “Diffused NETs” value with human neutrophils was “ineffective”. Moreover, in the assay on mouse neutrophils, the “Histone H3 citrullination” value is given as “ineffective” and the NET formation entry is listed as “ineffective”.
